# Like-named read-outs stand apart in the source and are kept apart here.
# What was measured:
# P. falciparum IspC [1] = molecular target: T1, P. falciparum IspC (Plasmodium falciparum, UniProt O96693); conditions: cited from earlier work
# T1 sequence (O96693 73-488): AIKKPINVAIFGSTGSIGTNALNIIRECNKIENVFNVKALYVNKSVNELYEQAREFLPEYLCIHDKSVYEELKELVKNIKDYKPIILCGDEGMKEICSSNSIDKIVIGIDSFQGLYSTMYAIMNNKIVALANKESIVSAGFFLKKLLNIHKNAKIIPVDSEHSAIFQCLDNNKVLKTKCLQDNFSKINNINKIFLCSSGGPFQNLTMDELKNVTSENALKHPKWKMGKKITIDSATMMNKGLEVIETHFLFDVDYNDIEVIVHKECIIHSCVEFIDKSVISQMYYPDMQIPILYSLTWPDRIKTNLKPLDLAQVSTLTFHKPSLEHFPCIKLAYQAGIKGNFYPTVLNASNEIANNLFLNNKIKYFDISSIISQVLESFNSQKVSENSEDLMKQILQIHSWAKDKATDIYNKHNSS
# [2] = cited from earlier work
# P. falciparum IspC [3] = molecular target: T1, P. falciparum IspC; assay: P. falciparum IspC inhibition assay; assay type: biochemical
# In short: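 His6-tagged recombinant enzyme (E. coli Rosetta2(DE3), TALON-purified), 0.86 μM in 100 mM Tris pH 7.8, 25 mM MgCl2. Preincubated 10 min at 37 °C with inhibitor, then 150 μM NADPH added for 5 min. Reaction started with 144 μM DXP and A340 followed at 37 °C. IC50 from nonlinear sigmoidal fit of fractional activity versus inhibitor concentration; duplicate.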
# P. falciparum IspC [4] = molecular target: T1, P. falciparum IspC; assay: Mechanism of inhibition; assay type: biochemical; conditions: for mode of inhibition with respect to DXP / mode of inhibition with respect to NADPH: Lineweaver-Burk plots; for mode of inhibition with respect to DXP: DXP varied 50-400 μM, NADPH 150 μM; for mode of inhibition with respect to NADPH: NADPH varied 6-30 μM, DXP 144 μM
# In short: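 N-terminal His6-tagged recombinant enzyme, expressed in E. coli Rosetta2(DE3) and purified by TALON affinity chromatography. […] NADPH oxidation read at 340 nm. Mode taken from Lineweaver–Burk linear fits, Ki from secondary plots; at least triplicate.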
# [5] = test system: Mycobacterium tuberculosis; conditions: antibacterial activity; cited from earlier work
SMILES,mode of inhibition with respect to DXP (P. falciparum IspC [1]),mode of inhibition with respect to NADPH (P. falciparum IspC [1]),serum half-life [2],IC50 (P. falciparum IspC [3]),mode of inhibition with respect to DXP (P. falciparum IspC [4]),mode of inhibition with respect to NADPH (P. falciparum IspC [4]),"Ki relative to DXP, fold higher than that of 3c (P. falciparum IspC [4]; 1d versus 3c)",MIC [5],Ki (P. falciparum IspC [4])
"O=CN(O)CCCP(=O)(O)O [1a, fosmidomycin]",competitive,uncompetitive,short,–,–,–,–,–,–
"O=C(CCc1ccccc1)N(O)C/C=C/P(=O)([O-])O.[Na+] [1b, Sodium Hydrogen [(1E)-3-(N-hydroxy-3-phenylpropanamido)prop-1-en-1-yl]phosphonate]",–,–,–,1310 nM,competitive,uncompetitive,–,–,–
CC(=O)N(C/C=C/P(=O)([O-])O)OCc1ccc(-c2ccccc2)cc1.[Na+] [1d],–,–,–,5670 nM,competitive,competitive,3 fold,–,–
"CC(=O)N(O)CCCP(=O)(O)O [2a, FR900098]",competitive,uncompetitive,short,–,competitive,uncompetitive,–,> 500 µg/mL,9 nM
"O=C(CCCc1ccccc1)N(O)C/C=C/P(=O)([O-])O.[Na+] [2b, Sodium Hydrogen [(1E)-3-(N-hydroxy-4-phenylbutanamido)prop-1-en-1-yl]phosphonate]",–,–,–,900 nM,competitive,uncompetitive,–,–,–
"CCCCC(=O)N(O)CCCP(=O)([O-])O.[Na+] [3a, Sodium Hydrogen-3-(N-hydroxypentanamido)propylphosphonate]",–,–,–,2450 nM,competitive,uncompetitive,–,–,–
CC(=O)N(CCCP(=O)([O-])O)OCc1ccc(-c2ccccc2)cc1.[Na+] [3c],–,–,–,804 nM,competitive,competitive,–,–,–
O=C(CCCc1ccccc1)N(O)CCCP(=O)([O-])O.[Na+] [4a],–,–,–,1340 nM,competitive,uncompetitive,–,–,–
